Laboratory results taken from ChEMBL document CHEMBL4219167, “Disulfiram-based disulfides as narrow-spectrum antibacterial agents” (Bioorg Med Chem Lett, 2018).
Values after ≈ are worked out from the molar mass of the structure shown.

Key:
Staphylococcus aureus [1] = assay: Antibacterial activity against methicillin-resistant Staphylococcus aureus COL after 20 hrs by broth microdilution assay; assay type: functional
Staphylococcus aureus [2] = assay: Antibacterial activity against vancomycin-intermediate resistant Staphylococcus aureus AR-217 after 20 hrs by broth microdilution assay; assay type: functional; settings: AR-217, 20 h
Staphylococcus aureus [3] = assay: Antibacterial activity against vancomycin-resistant Staphylococcus aureus HIP14300 after 20 hrs by broth microdilution assay; assay type: functional; settings: HIP14300, 20 h
[4] = tested on: Staphylococcus epidermidis; assay: Antibacterial activity against vancomycin-intermediate resistant Staphylococcus epidermidis NRS6 after 20 hrs by broth microdilution assay; assay type: functional; settings: NRS6, 20 h
Streptococcus pyogenes = assay: Antibacterial activity against Streptococcus pyogenes H293 after 20 hrs by broth microdilution assay; assay type: functional; settings: H293, 20 h
Streptococcus agalactiae = assay: Antibacterial activity against Streptococcus agalactiae SGBS005 after 20 hrs by broth microdilution assay; assay type: functional; settings: SGBS005, 20 h
Streptococcus pneumoniae = assay: Antibacterial activity against Streptococcus pneumoniae TCH8431 after 20 hrs by broth microdilution assay; assay type: functional; settings: TCH8431, 20 h
Enterococcus faecium = assay: Antibacterial activity against vancomycin-resistant Enterococcus faecium ATCC 700221 after 20 hrs by broth microdilution assay; assay type: functional; settings: ATCC 700221, 20 h
How it was run: (§1)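 Brain heart infusion broth at 37°C; E. faecium under 5% CO2. Cells at 0.5 McFarland are diluted 1:100 and exposed to serial dilutions (DMSO stocks 1 mM or 1 mg/mL; controls in water).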

Bacillus anthracis [5] = assay: Antibacterial activity against Bacillus anthracis Ames 35 after 20 hrs by broth microdilution assay; assay type: functional; settings: Ames 35, 20 h
Bacillus anthracis [6] = assay: Antibacterial activity against Bacillus anthracis Sterne 34F2 after 20 hrs by broth microdilution assay; assay type: functional; settings: Sterne 34F2, 20 h
Bacillus anthracis [7] = assay: Antibacterial activity against Bacillus anthracis UM23-1 after 20 hrs by broth microdilution assay; assay type: functional; settings: UM23-1, 20 h
Bacillus anthracis [8] = assay: Antibacterial activity against Bacillus anthracis Weybridge after 20 hrs by broth microdilution assay; assay type: functional
Francisella tularensis = assay: Antibacterial activity against Francisella tularensis Utah 112 after 20 hrs by broth microdilution assay; assay type: functional; settings: Utah 112, 20 h
Yersinia pestis [9] = assay: Antibacterial activity against Yersinia pestis Kim D2 after 20 hrs by broth microdilution assay; assay type: functional; settings: Kim D2, 20 h
Yersinia pestis [10] = assay: Antibacterial activity against Yersinia pestis Kuma D7 after 20 hrs by broth microdilution assay; assay type: functional; settings: Kuma D7, 20 h
Bacillus cereus = assay: Antibacterial activity against Bacillus cereus Gibson 971 after 20 hrs by broth microdilution assay; assay type: functional; settings: Gibson 971, 20 h
Corynebacterium striatum = assay: Antibacterial activity against Corynebacterium striatum FS-1 after 20 hrs by broth microdilution assay; assay type: functional; settings: FS-1, 20 h
Listeria monocytogenes = assay: Antibacterial activity against Listeria monocytogenes Gibson after 20 hrs by broth microdilution assay; assay type: functional; how it was run: as §1
Micrococcus luteus = assay: Antibacterial activity against Micrococcus luteus SK58 after 20 hrs by broth microdilution assay; assay type: functional; settings: SK58, 20 h
Rhodococcus erythropolis = assay: Antibacterial activity against Rhodococcus erythropolis SK121 after 20 hrs by broth microdilution assay; assay type: functional; settings: SK121, 20 h
How it was run: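 R. erythropolis grown in brain heart infusion broth at 30°C. A 0.5 McFarland suspension diluted 1:100 is treated with serial dilutions from 1 mM or 1 mg/mL DMSO stocks; control antibiotics are in water.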

Acinetobacter baumannii = assay: Antibacterial activity against Acinetobacter baumannii AB5075 after 20 hrs by broth microdilution assay; assay type: functional; settings: AB5075, 20 h
Brucella neotomae = assay: Antibacterial activity against Brucella neotomae 5K33 after 20 hrs by broth microdilution assay; assay type: functional; settings: 5K33, 20 h
Burkholderia multivorans = assay: Antibacterial activity against Burkholderia multivorans CF2 after 20 hrs by broth microdilution assay; assay type: functional; settings: CF2, 20 h
How it was run: (§2)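 Medium is tryptic soy broth, 37°C. Overnight culture is adjusted to 0.5 McFarland, diluted 1:100 and exposed to serial dilutions (test agents from 1 mM or 1 mg/mL DMSO stocks; control antibiotics in water). Incubation lasts 20 h. MIC is the lowest concentration with no visible growth.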

Burkholderia cepacia = assay: Antibacterial activity against Burkholderia cepacia UCB 717 after 20 hrs by broth microdilution assay; assay type: functional; settings: UCB 717, 20 h; how it was run: as §2
Citrobacter freundii = assay: Antibacterial activity against Citrobacter freundii 4_7_47CFAA after 20 hrs by broth microdilution assay; assay type: functional
How it was run: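 Brucella broth, 37°C, 5% CO2. Inoculum is 0.5 McFarland diluted 1:100, with serial drug dilutions from DMSO stocks (1 mM or 1 mg/mL) and control antibiotics in water.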

Escherichia coli = assay: Antibacterial activity against Escherichia coli DC10B after 20 hrs by broth microdilution assay; assay type: functional; how it was run: as §2
Klebsiella pneumoniae = assay: Antibacterial activity against Klebsiella pneumoniae 700603 after 20 hrs by broth microdilution assay; assay type: functional; settings: Klebsiella pneumoniae, 700603, 20 h; how it was run: as §2
Proteus mirabilis = assay: Antibacterial activity against Proteus mirabilis HM-752 after 20 hrs by broth microdilution assay; assay type: functional; settings: HM-752, 20 h; how it was run: as §2
Pseudomonas aeruginosa = assay: Antibacterial activity against Pseudomonas aeruginosa ATCC 15442 after 20 hrs by broth microdilution assay; assay type: functional; settings: ATCC 15442, 20 h; how it was run: as §2
Salmonella typhi = assay: Antibacterial activity against Salmonella typhi Ty2 after 20 hrs by Todd Hewitt broth broth microdilution method; assay type: functional, Salmonella enterica subsp. enterica serovar Typhi str. Ty2; settings: Salmonella enterica
Yersinia enterocolitica = assay: Antibacterial activity against Yersinia enterocolitica WA-314 after 20 hrs by broth microdilution assay; assay type: functional; settings: WA-314, 20 h
How it was run: (§3)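 Yersinia cultured in tryptic soy broth at 28°C. A 0.5 McFarland suspension diluted 1:100 receives serial dilutions of agents from 1 mM or 1 mg/mL DMSO stocks; control antibiotics are in water.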

Shigella dysenteriae = assay: Antibacterial activity against Shigella dysenteriae Newcastle 1934 after 20 hrs by broth microdilution assay; assay type: functional; settings: Newcastle 1934, 20 h; how it was run: as §2
Vibrio cholerae = assay: Antibacterial activity against Vibrio cholerae TS D4 after 20 hrs by Todd Hewitt broth broth microdilution method; assay type: functional; settings: TS D4, 20 h
[11] = tested on: Yersinia pseudotuberculosis; assay: Antibacterial activity against Yersinia pseudotuberculosis P61 after 20 hrs by broth microdilution assay; assay type: functional; settings: P61, 20 h; how it was run: as §3
HepG2 = assay: Cytotoxicity against human HepG2 cells assessed as reduction in cell viability after 72 hrs by MTT assay; assay type: cell-based; settings: HepG2, 72 h

| SMILES | MIC (Staphylococcus aureus [1]) | MIC (Staphylococcus aureus [2]) | MIC (Staphylococcus aureus [3]) | MIC [4] | MIC (Streptococcus pyogenes) | MIC (Streptococcus agalactiae) | MIC (Streptococcus pneumoniae) | MIC (Enterococcus faecium) | MIC (Bacillus anthracis [5]) | MIC (Bacillus anthracis [6]) | MIC (Bacillus anthracis [7]) | MIC (Bacillus anthracis [8]) | MIC (Francisella tularensis) | MIC (Yersinia pestis [9]) | MIC (Yersinia pestis [10]) | MIC (Bacillus cereus) | MIC (Corynebacterium striatum) | MIC (Listeria monocytogenes) | MIC (Micrococcus luteus) | MIC (Rhodococcus erythropolis) | other results |
| --- | --- | --- | --- | --- | --- | --- | --- | --- | --- | --- | --- | --- | --- | --- | --- | --- | --- | --- | --- | --- | --- |
| CCCCCCSSC(=S)N(CC)CC [DIETHYLCARBAMO(DITHIOPEROXO)THIOATE] | 16 µM (≈ 4.25 µg/mL) | 4 µM (≈ 1.06 µg/mL) | 8 µM (≈ 2.12 µg/mL) | 8 µM (≈ 2.12 µg/mL) | > 32 µM | > 32 µM | > 32 µM | > 32 µM | 4 µM (≈ 1.06 µg/mL) | 4 µM (≈ 1.06 µg/mL) | 2 µM (≈ 0.531 µg/mL) | 8 µM (≈ 2.12 µg/mL) | 32 µM (≈ 8.5 µg/mL) | 32 µM (≈ 8.5 µg/mL) | 32 µM (≈ 8.5 µg/mL) | 2 µM (≈ 0.531 µg/mL) | 16 µM (≈ 4.25 µg/mL) | 8 µM (≈ 2.12 µg/mL) | 16 µM (≈ 4.25 µg/mL) | 8 µM (≈ 2.12 µg/mL) | MIC (Acinetobacter baumannii): > 32 µM; MIC (Brucella neotomae): > 32 µM; MIC (Burkholderia multivorans): > 32 µM; MIC (Burkholderia cepacia): > 32 µM; MIC (Citrobacter freundii): > 32 µM; MIC (Escherichia coli): > 32 µM; MIC (Klebsiella pneumoniae): > 32 µM; MIC (Proteus mirabilis): > 32 µM; MIC (Pseudomonas aeruginosa): > 32 µM; MIC (Salmonella typhi): > 32 µM; MIC (Yersinia enterocolitica): > 32 µM; MIC (Shigella dysenteriae): > 32 µM; MIC (Vibrio cholerae): > 32 µM; MIC [11]: > 32 µM; IC50 (HepG2): 51 µM |
| CCCCCCCSSC(=S)N(CC)CC | 4 µM (≈ 1.12 µg/mL) | 2 µM (≈ 0.559 µg/mL) | 4 µM (≈ 1.12 µg/mL) | 4 µM (≈ 1.12 µg/mL) | 16 µM (≈ 4.47 µg/mL) | > 32 µM | 32 µM (≈ 8.95 µg/mL) | 8 µM (≈ 2.24 µg/mL) | 4 µM (≈ 1.12 µg/mL) | 2 µM (≈ 0.559 µg/mL) | 1 µM (≈ 0.28 µg/mL) | 2 µM (≈ 0.559 µg/mL) | 16 µM (≈ 4.47 µg/mL) | 32 µM (≈ 8.95 µg/mL) | 32 µM (≈ 8.95 µg/mL) | 1 µM (≈ 0.28 µg/mL) | 16 µM (≈ 4.47 µg/mL) | 4 µM (≈ 1.12 µg/mL) | 16 µM (≈ 4.47 µg/mL) | 16 µM (≈ 4.47 µg/mL) | MIC (Acinetobacter baumannii): > 32 µM; MIC (Brucella neotomae): > 32 µM; MIC (Burkholderia multivorans): > 32 µM; MIC (Burkholderia cepacia): > 32 µM; MIC (Citrobacter freundii): > 32 µM; MIC (Escherichia coli): > 32 µM; MIC (Klebsiella pneumoniae): > 32 µM; MIC (Proteus mirabilis): > 32 µM; MIC (Pseudomonas aeruginosa): > 32 µM; MIC (Salmonella typhi): > 32 µM; MIC (Yersinia enterocolitica): > 32 µM; MIC (Shigella dysenteriae): > 32 µM; MIC (Vibrio cholerae): > 32 µM; MIC [11]: > 32 µM |
| CCCCCCCCCSSC(=S)N(CC)CC | 8 µM (≈ 2.46 µg/mL) | 8 µM (≈ 2.46 µg/mL) | 16 µM (≈ 4.92 µg/mL) | 4 µM (≈ 1.23 µg/mL) | 8 µM (≈ 2.46 µg/mL) | 32 µM (≈ 9.84 µg/mL) | 8 µM (≈ 2.46 µg/mL) | 8 µM (≈ 2.46 µg/mL) | – | – | – | – | – | – | – | – | – | – | – | – | IC50 (HepG2): 55 µM |
